Screens from PubChem BioAssay.
SR-BI DiI inh: inhibitors of SR-BI mediated HDL lipid uptake, primary screen, ldlA[mSR-BI] cells, fluorescence, single point; ldlA[mSR-BI] CHO cells, DiI-HDL uptake fluorescence, 3 h; inhibition, % at 12.5 µM; 0.96% of 320,000 active; AID 488896, 2010;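 active = mean replicate inhibition of at least 70% and a set share of replicates each scoring 70 or more; inconclusive = meets just one of the two criteria; inactive = fails both criteria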
UBC13 polyUb: UBC13 polyubiquitin chain formation inhibitors, primary screen, biochemical, TR-FRET, uHTS | Ubiquitin-conjugating enzyme E2 N (Homo sapiens), P61088 | inhibition, % at 20 µM | 0.47% of 330,000 active | AID 485273, 2010; in the data active = inhibition above about 45%, passing the limit was not always enough; inconclusive = no clear call, values can overlap the other calls
Target sequence (P61088 whole entry, looked up): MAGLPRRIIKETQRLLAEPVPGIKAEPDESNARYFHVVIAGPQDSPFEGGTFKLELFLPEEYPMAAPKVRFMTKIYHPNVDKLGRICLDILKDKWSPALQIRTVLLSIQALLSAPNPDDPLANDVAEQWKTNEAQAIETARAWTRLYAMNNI
Neddyl block: inhibitors of cullin neddylation, primary screen, biochemical, TR-FRET, uHTS, NAE and Ubc12 | NEDD8-conjugating enzyme Ubc12 (Homo sapiens) + NEDD8-activating enzyme E1 regulatory … | inhibition, % at 25 µM | 0.58% of 360,000 active; in the data active = inhibition above about 36%
SR-BI uptake up: activators of SR-BI mediated DiI-HDL uptake, primary screen, ldlA[mSR-BI] CHO cells, DiI fluorescence | 0.096% of 320,000 active | activation, % at 12.5 µM | 3 h; 100 = double the neutral-control signal;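 active = mean replicate activation of at least 60% and every replicate at or above 60%; inconclusive = mean or all-replicate condition met, but not both; inactive = mean below 60% and not all replicates reaching 60%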
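Assay system: LDL receptor-deficient CHO ldlA cells overexpressing murine SR-BI / Medium: BSA-supplemented, HEPES-buffered Ham's F12, pH 7.4 / Probe or stimulus: DiI-labelled HDL at 10 µg/mL final / Timing: compound with DiI-HDL co-incubation, 3 h at 37 °C / Technique: bottom-read cell fluorescence after medium removal, ex 550/em 595 nm / Measure: HDL uptake via cellular fluorescence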
Of the large screens only hits and unclear results are named; the others gave an inactive call. Only some compounds are listed: those with a hit (about 1.9% of all), similar ones and a draw of the others.

COc1cc(NC(=O)c2cccc(Cl)c2)ccc1NC(=O)c1cccs1	SR-BI DiI inh 75 (not shown: Neddyl block)
CC(=O)Nc1ccc(S(=O)(=O)Nc2nc3ccccc3nc2Nc2ccc(C(=O)O)c(O)c2)cc1	none
O=C(C(=O)N1CCCN(Cc2ccc(F)cc2)CC1)c1ccccc1	none (no result: SR-BI DiI inh, UBC13 polyUb, SR-BI uptake up)
O=C(/C=C/NNC(=O)c1ccc(Cl)cc1)c1ccccc1	SR-BI DiI inh 112
COc1ccc2cc(-c3ccccc3)ncc2c1	none
Cc1ccc2[nH]c(CNC(=O)C3CCCCC3)cc2c1	none
COc1ccc2c(=O)c3c(=O)n(Cc4ccco4)c(-c4cc(OC)c(OC)c(OC)c4)nc3oc2c1	SR-BI DiI inh 74
COc1ccc(/C=N/Nc2nncc3ccccc23)c(OC)c1	SR-BI DiI inh 76
Cn1nc(-c2ccc(Cl)cc2)c2cc(C(=O)NCCCN3CCCC3)sc21	SR-BI DiI inh 76 (not shown: Neddyl block)
O=C(NCCN1CCOCC1)C(=O)NCC1OCCN1S(=O)(=O)c1ccc(Cl)cc1 (stereo not given)	none (no result: SR-BI DiI inh, UBC13 polyUb, SR-BI uptake up)
Cc1cc(NC(=O)c2c(F)cccc2Cl)n(-c2nc3ccccc3[nH]2)n1	SR-BI DiI inh 92
Cc1ccc(NC(=O)c2ccc(Cl)c(S(=O)(=O)Nc3c(C)n(C)n(-c4ccccc4)c3=O)c2)cc1Cl	SR-BI DiI inh 73
CCOc1ccc(CCNC(=O)CN2CCN(Cc3ccccc3C)C2=O)cc1OCC	SR-BI DiI inh 79.2
NS(=O)(=O)c1ccc(CCNC(=O)c2ccc3nc4ccc(Cl)cc4c(=O)n3c2)cc1	Neddyl block 47
CC/C(=N\Nc1ccc([N+](=O)[O-])cc1[N+](=O)[O-])c1ccc(O)cc1	SR-BI DiI inh 76
CCOC(=O)N1CCC(C(=O)NNC(=O)c2ccc(Cl)cc2Cl)CC1	none
Oc1ccccc1C1=NN(c2ccccc2)C(c2ccc(F)cc2)C1 (stereo not given)	SR-BI DiI inh 74 (not shown: Neddyl block)
N#C/C(=C\Nc1ccccc1O)c1nc2ccccc2o1	SR-BI DiI inh 113 (no result: UBC13 polyUb)
O=C(/C=C/NNC(=O)c1ccccc1)c1ccc(Br)cc1	SR-BI DiI inh 118
Cc1cccc(NC(=O)CN(CC2CCCO2)C(=O)c2ccc(S(C)(=O)=O)cc2)c1C (stereo not given)	none
COc1cc(NC(=O)c2ccc3c(c2)OCCO3)ccc1NC(=O)c1cccs1	SR-BI DiI inh 74
C/C(=N\Nc1ccc([N+](=O)[O-])cc1)c1cccc(N)c1	none
Cc1cccc(-n2nc3c(c2NC(=O)C(C)C)CSC3)c1	none
CC(C)(C)NC(=O)CN(C(=O)CCC(=O)Nc1nccs1)c1ccccc1F	none (no result: SR-BI DiI inh, UBC13 polyUb, SR-BI uptake up)
CCOC(=O)c1oc2ccccc2c1NC(=O)c1cccc(OC)c1OC	SR-BI DiI inh 77
O=C(N/N=C/c1ccc(OC(F)F)cc1)c1ccc(CSc2nc3ccccc3[nH]2)cc1	SR-BI DiI inh 82
Cc1c(Cl)sn(-c2ccc(Cl)cc2)c1=O	SR-BI DiI inh 72
CCOC(=O)C1=C(C)NC(=S)NC1C (stereo not given)	none
Nn1c(SCc2cccc(C(F)(F)F)c2)nnc1-c1ccco1	none
CCOc1ccccc1N(C(=O)c1snc(C(N)=O)c1N)C(C(=O)NC1CCCC1)c1ccco1 (stereo not given)	none
CCN(CC(=O)Nc1c(F)cccc1F)C(=O)CCCOc1ccccc1	none (no result: UBC13 polyUb)
Cc1[nH]c2ccccc2c1/C=N/Nc1ccc([N+](=O)[O-])cc1S(=O)(=O)Nc1ccc(Cl)cc1	SR-BI DiI inh 83
Cc1ccccc1NC(=O)c1sc2nc(N3CCOCC3)c3c(c2c1N)CCCC3	UBC13 polyUb inconclusive
C/C(CCC1CC(C)(C)OC1=O)=N\NC(N)=S (stereo not given)	SR-BI DiI inh 72.0
Cc1cnc(CNC(=O)c2csc([C@@H]3C[C@H](O)[C@@H](CO)O3)n2)cn1	none (no result: SR-BI DiI inh, UBC13 polyUb, SR-BI uptake up)
CC1CCN(c2ccc3nnc(CCC(=O)Nc4ccc(F)c(F)c4)n3n2)CC1	UBC13 polyUb inconclusive
O=C(N/N=C/c1ccco1)c1cc(-c2ccccc2)nc2ccccc12	none
O=C(N/N=C/c1ccccn1)c1cc(-c2ccc(Br)cc2)nc2ccccc12	SR-BI DiI inh 76, Neddyl block 46
CCCCC(=O)Nc1nc(C)c(-c2csc(Nc3cc(Cl)ccc3OC)n2)s1	SR-BI DiI inh 88
CCn1c2ccccc2c2cc(NC(=O)c3cccc([N+](=O)[O-])c3)ccc21	SR-BI DiI inh 80
O=[N+]([O-])c1ccccc1CSc1ccccn1	none
